One test deals with ACHN. As to the kind of experiment: Growth inhibition of human ACHN cells by SRB assay. The test is classed as functional.
Test [1] concerns MDA-MB-231. As to the kind of experiment: Growth inhibition of human MDA-MB-231 cells by SRB assay. The test is classed as functional.
The next test deals with Histone deacetylase. As to the kind of experiment: Inhibition of HDAC in HeLa cell lysates. The test is classed as protein assay, Homo sapiens.
The test system of another test is PC-3. As to the kind of experiment: Growth inhibition of human PC3 cells by SRB assay. The test is classed as functional.
The test system of a further test is NUGC-3. The test is described as follows: Growth inhibition of human NUGC3 cells by SRB assay. The test is classed as functional.
Another test deals with HCT-15. The test is described as follows: Growth inhibition of human HCT15 cells by SRB assay. The format is functional.
Test [2] relates to MDA-MB-231. As to the kind of experiment: Antitumor activity against MDA-MB-231 cells xenografted BALB/c nude mouse at 30 mg/kg, ip for 15 days. The format is functional, Homo sapiens. To be noted: MDA-MB-231, ip, 360 h, route intraperitoneal.
In test [3] the test system is MDA-MB-231. The test is described as follows: Antitumor activity against MDA-MB-231 cells xenografted BALB/c nude mouse assessed as body weight at 30 mg/kg, ip for 15 days. To be noted: route intraperitoneal. The test is classed as functional, Homo sapiens. An outline of the steps:
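Nude mice carrying MDA-MB-231 human breast xenografts were dosed once daily by intraperitoneal injection at 30 mg/kg. Dosing began once tumours reached 50–60 mm³.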

Test [4] concerns the target Histone deacetylase (Homo sapiens) (UniProt Q13547+O15379+Q9UBN7+Q92769+Q9UQL6+Q8WUI4+Q9BY41+Q96DB2+P56524+Q9UKV0+Q969S8). The conditions noted are these: HeLa.

In the case of `O=C(CCC1=CCCN(CCCCc2cccc3ccccc23)C1=O)NO`, the concentration for 50% growth inhibition (GI50) in the test on ACHN came to 1820 nM; with MDA-MB-231 [1] it was 1470 nM; in the test on PC-3, 1690 nM; with NUGC-3, 2010 nM; in the test on HCT-15, 1670 nM. The 50% inhibitory concentration (IC50) against Histone deacetylase came to 110 nM.

For the compound `O=C(CCC1=CCCN(CCCCc2ccc(-c3ccccc3)cc2)C1=O)NO`, the GI50 turned out to be 2670 nM with ACHN; 1280 nM in the test on MDA-MB-231 [1]; 2950 nM with PC-3; 4200 nM in the test on NUGC-3; 4560 nM in the test with HCT-15. The compound also gave a half-inhibitory concentration (IC50) at Histone deacetylase of 200 nM.

In the case of `O=C(CCC1=CCCN(Cc2ccc(NC(=O)c3ccccc3)cc2)C1=O)NO`, the concentration for 50% growth inhibition (GI50) is over 10000 nM in the test on ACHN; 6030 nM in the test on MDA-MB-231 [1]; over 10000 nM in the test on PC-3; over 10000 nM in the test with NUGC-3; over 10000 nM in the test with HCT-15. The compound further showed an IC50 on Histone deacetylase of 510 nM.

In the case of `COc1ccccc1CN1CCC=C(CCC(=O)NO)C1=O`, the GI50 in the test on ACHN, in the test with MDA-MB-231 [1], in the test with PC-3 and in the test on HCT-15 was over 10000 nM in each case. In addition, on Histone deacetylase, the concentration for half-maximal inhibition (IC50) came to 860 nM.

As to `COc1cccc(CN2CCC=C(CCC(=O)NO)C2=O)c1`, the concentration for 50% growth inhibition (GI50) is 7600 nM in the test with ACHN, 3920 nM with MDA-MB-231 [1], over 10000 nM in the test with PC-3 and 9030 nM in the test on HCT-15. For the same compound, the IC50 at Histone deacetylase turned out to be 1940 nM.

As for `O=C(CCC1=CCCN(Cc2ccc(Br)cc2)C1=O)NO`, the 50% growth inhibitory concentration (GI50) was 2480 nM in the test with ACHN, 1630 nM in the test on MDA-MB-231 [1], 3150 nM with PC-3 and 1720 nM with HCT-15. This compound gave an IC50 at Histone deacetylase of 450 nM.

At Histone deacetylase, `O=C(CCC1=CCCN(Cc2ccc(F)cc2)C1=O)NO` returned a half-maximal inhibitory concentration (IC50) of 560 nM. The concentration for 50% growth inhibition (GI50) in the test with HCT-15 was found to be 9960 nM.

On to `Cc1ccc(CN2CCC=C(CCC(=O)NO)C2=O)cc1`, for which the GI50 is 5000 nM in the test with ACHN, 1430 nM in the test with MDA-MB-231 [1], 8100 nM in the test with PC-3 and 8510 nM in the test on HCT-15. In addition, the IC50 on Histone deacetylase was found to be 2100 nM.

`COc1ccc(CN2CCC=C(CCC(=O)NO)C2=O)cc1`: the concentration for 50% growth inhibition (GI50) came to 1670 nM with ACHN, 3860 nM with MDA-MB-231 [1], 7080 nM with PC-3 and 6890 nM in the test on HCT-15. The compound further showed a half-inhibitory concentration (IC50) on Histone deacetylase of 440 nM.

Consider `O=C(CCC1=CCCN(CCCc2ccc3ccccc3c2)C1=O)NO`, for which the GI50 is 460 nM in the test with ACHN; 560 nM with MDA-MB-231 [1]; 300 nM in the test with PC-3; 790 nM in the test on NUGC-3; 530 nM with HCT-15. In addition, the half-inhibitory concentration (IC50) against Histone deacetylase is 30 nM.

For `O=C(CCC1=CCCN(CCc2cccc3ccccc23)C1=O)NO`, the GI50 stood at 6620 nM with ACHN; 2530 nM with MDA-MB-231 [1]; 2580 nM in the test with PC-3; 3260 nM in the test on NUGC-3; 5430 nM in the test on HCT-15. Further, the concentration for half-maximal inhibition (IC50) at Histone deacetylase was determined as 320 nM.

In the case of `O=C(CCC1=CCCN(CCc2ccc3ccccc3c2)C1=O)NO`, the GI50 stood at 1180 nM in the test with ACHN; 280 nM with MDA-MB-231 [1]; 610 nM with PC-3; 370 nM in the test on NUGC-3; 1160 nM with HCT-15. This compound came in with an IC50 against Histone deacetylase of 37 nM. The inhibition in vivo at 30 mg/kg with MDA-MB-231 [2] is 51%. The Activity in the test with MDA-MB-231 [3] is on record as 94%.

Consider `O=C(CCC1=CCCN(CCc2ccc(-c3ccccc3)cc2)C1=O)NO`, for which the GI50 in the test with ACHN is 1180 nM; in the test with MDA-MB-231 [1] it was 280 nM; in the test on PC-3 it was 530 nM; with NUGC-3 it was 1650 nM; with HCT-15, 1000 nM. Further, the IC50 on Histone deacetylase amounted to 230 nM.

In the case of `Cc1ccccc1CN1CCC=C(CCC(=O)NO)C1=O`, the concentration for 50% growth inhibition (GI50) in the test with ACHN is over 10000 nM; in the test on MDA-MB-231 [1], 4920 nM; in the test with PC-3, over 10000 nM; with HCT-15, over 10000 nM. The IC50 at Histone deacetylase was determined as 2970 nM.

For `O=C(CCC1=CCCN(CCCc2ccc(-c3ccccc3)cc2)C1=O)NO`, the GI50 stood at 2490 nM in the test with ACHN; 1040 nM with MDA-MB-231 [1]; 3230 nM in the test on PC-3; 3700 nM in the test on NUGC-3; 3190 nM in the test with HCT-15. This compound also yielded an IC50 on Histone deacetylase of 270 nM.

In turn, `O=C(CCC1=CCCN(Cc2ccc3ccccc3c2)C1=O)NO` had a half-inhibitory concentration (IC50) in test [4] of over 10000 nM.

For the compound `Cc1cccc(CN2CCC=C(CCC(=O)NO)C2=O)c1`, the concentration for 50% growth inhibition (GI50) was 4380 nM in the test with ACHN, 8120 nM with MDA-MB-231 [1], over 10000 nM in the test with PC-3 and over 10000 nM in the test with HCT-15. On Histone deacetylase, this compound displayed an IC50 of 1900 nM.

Turning to `O=C(CCC1=CCCN(Cc2ccc([N+](=O)[O-])cc2)C1=O)NO`, the concentration for 50% growth inhibition (GI50) was 5210 nM with ACHN; 470 nM with MDA-MB-231 [1]; 3010 nM in the test with PC-3; 1110 nM with NUGC-3; over 10000 nM in the test with HCT-15. The half-maximal inhibitory concentration (IC50) against Histone deacetylase came out at 230 nM.

As for `Cc1ccc(S(=O)(=O)Nc2ccc(CN3CCC=C(CCC(=O)NO)C3=O)cc2)cc1`, the GI50 in the test with ACHN was 370 nM; in the test with MDA-MB-231 [1], 560 nM; with PC-3 it was 1800 nM; in the test on HCT-15, over 10000 nM. At Histone deacetylase, this compound had an IC50 of 590 nM.

With `O=C(CCCCCCC(=O)Nc1ccccc1)NO` [VORINOSTAT], the concentration for 50% growth inhibition (GI50) with ACHN was found to be 2220 nM. Further, in the test with MDA-MB-231 [3], the Activity was 100%.

As for `CC(=O)Nc1ccc(CN2CCC=C(CCC(=O)NO)C2=O)cc1`, at Histone deacetylase, the half-maximal inhibitory concentration (IC50) turned out to be 820 nM. Further, the GI50 in the test on PC-3 is over 10000 nM.

These data come from ChEMBL document CHEMBL1140539, “Modification of cap group in delta-lactam-based histone deacetylase (HDAC) inhibitors” (Bioorg Med Chem Lett, 2007).
